From ChEMBL document CHEMBL1126685, “Bronchodilator activity of xanthine derivatives substituted with functional groups at the 1- or 7-position” (J Med Chem, 1993) come the findings set out here.

Each structure is given as a SMILES string.

The target of one assay is T1, Adenosine receptor A1 (Cavia porcellus, UniProt P47745).
T1 sequence (P47745 whole entry): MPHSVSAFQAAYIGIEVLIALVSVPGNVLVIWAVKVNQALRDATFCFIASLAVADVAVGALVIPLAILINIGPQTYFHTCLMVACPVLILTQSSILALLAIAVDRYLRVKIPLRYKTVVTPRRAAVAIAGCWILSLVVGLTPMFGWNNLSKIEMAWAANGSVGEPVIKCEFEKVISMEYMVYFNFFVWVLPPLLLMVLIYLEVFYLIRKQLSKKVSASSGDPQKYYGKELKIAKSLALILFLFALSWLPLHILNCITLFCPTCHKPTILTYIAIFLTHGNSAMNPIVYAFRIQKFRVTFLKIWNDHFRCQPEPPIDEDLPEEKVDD
Description: Binding affinity against adenosine A1 receptor of cerebral cortex using [3H]CPX as a radioligand. In kind it is tissue-based.

The species entered for assay [1] is Cavia porcellus. Description: Effective concentration required in vitro for heart stimulation (right atrium) in guinea pig. In kind it is functional. As to conditions: Cardiac atrium. Summed up:
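Isolated right atrium of male Hartley guinea pigs, 25 °C Krebs-Henseleit gassed 95% O2–5% CO2, 0.5 g tension; cumulative concentrations; beating rate via cardiometer triggered by isometric contraction. EC15 = concentration raising rate 15% above unstimulated; 3–5 experiments.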

Assay [2] relates to Cavia porcellus. Nature of the assay: Bronchodilatory effect, 50% inhibition of spasmogen-induced response in male Hartley guinea pigs on intraduodenal administration. In kind it is functional. Summed up:
(§1)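 Urethane-anesthetized (1.5 g/kg ip), ventilated male Hartley guinea pigs; compound suspended in 0.5% carboxymethylcellulose given intraduodenally 5 min before iv acetylcholine 40 μg/kg (jugular, every 15 min, after three stable responses); Konzett–Rossler overflow bronchospasm and carotid-pulse heart rate followed 110 min.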

The test system of assay [3] is Cavia porcellus. Nature of the assay: Positive chronotropic effect, 15% increase in heart rate of male Hartley guinea pigs on intraduodenal administration (mean of 3-5 animals). In kind it is functional. Summed up:
as §1

For assay [4], the species on record is Cavia porcellus. Description: Effective concentration required in vitro for tracheal muscle (from male Hartley guinea pigs) relaxation. In kind it is functional. The note with it: Trachea. Summed up:
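Tracheal ring chains from male Hartley guinea pigs (300–500 g), 37 °C Krebs-Henseleit pH 7.4, 95% O2–5% CO2, 0.5 g tension, spontaneous tone; cumulative compound addition, isotonic recording.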

The nature of assay [5]: Bronchoselectivity expressed as ratio of stimulatory activity in the right atrium (EC15) to relaxant activity in the tracheal muscle (EC50). It counts as functional, Cardiac atrium.
Assay [6] concerns the target cyclic AMP phosphodiesterase (guinea pig). Description: Inhibition of cyclic AMP-phosphodiesterase ( PDE) in the supernatant of tracheal muscle homogenate.
In assay [7] the target is Adenosine A2 receptor (guinea pig). Nature of the assay: Binding affinity against adenosine A2 receptor of striatal membrane using [3H]CGS-21680 as a radioligand.

Turning to `CCCn1c(=O)c2nc[nH]c2n(CCC)c1=O`, affinity on Adenosine receptor A1 was put at a Ki of 0.21 µM. The molecule also returned an EC15 in the assay filed under Cavia porcellus [1] of 20 µM. In the assay with Cavia porcellus [2], it took a dose of 4.69 mg/kg to reach the 50% effect level (ED50). In addition, the ED15 in the assay on Cavia porcellus [3] is 25.5 mg/kg.

Take `CCCn1c(=O)n(C)c(=O)c2c1ncn2CCC(=O)O`: the Ki (on Adenosine receptor A1; in assay [6]; in assay [7]) was more than 200 µM throughout. For the same molecule, the EC50 – broadly, the concentration needed to bring the measured effect to its halfway point – in the assay filed under Cavia porcellus [4] is more than 100 µM. This molecule also registered an EC15 in the assay filed under Cavia porcellus [1] of more than 100 µM. Further, the Selectivity in assay [5] worked out at 1.

As to `CCCn1c(=O)n(CC(=O)O)c(=O)c2[nH]cnc21`, the inhibition constant (Ki) (at Adenosine receptor A1; in assay [6]; in assay [7]) was more than 200 µM throughout. The same molecule came in with an EC50 in the assay filed under Cavia porcellus [4] of 41 µM. The molecule also yielded an EC15 in the assay listed under Cavia porcellus [1] of more than 100 µM. Moreover, the Selectivity in assay [5] turned out to be 2.4.

Consider `Cn1c(=O)c2nc[nH]c2n(C)c1=O.O` [THEOPHYLLINE], for which the EC15 in the assay filed under Cavia porcellus [1] stood at 62 µM. Besides, the ED15 in the assay on Cavia porcellus [3] amounted to 20.2 mg/kg.

Take `CCCn1c(=O)n(CCC(N)=O)c(=O)c2[nH]cnc21`: the results for the Ki (at Adenosine receptor A1; in assay [6]; in assay [7]) were 31.5 µM, 56.3 µM and more than 200 µM, respectively. This molecule returned an EC50 in the assay listed under Cavia porcellus [4] of 13.1 µM. Moreover, the EC15 in the assay listed under Cavia porcellus [1] was 31.2 µM. The Selectivity in assay [5] is given as 2.4.

Turning to `CCCn1c(=O)n(CCOC)c(=O)c2[nH]cnc21`, the inhibition constant Ki (usually a measure of affinity in units of concentration, obtained from inhibition or displacement) was determined as 2.5 µM at Adenosine receptor A1, 8.2 µM in assay [6] and 21.6 µM in assay [7]. In addition, in the assay filed under Cavia porcellus [4], the EC50 is 0.7 µM. The EC15 in the assay listed under Cavia porcellus [1] worked out at 6.3 µM. In addition, the Selectivity in assay [5] is 9.

On to `CCCn1c(=O)n(CC(C)=O)c(=O)c2[nH]cnc21`, for which the Ki was 11.4 µM at Adenosine receptor A1, 46.4 µM in assay [6] and more than 200 µM in assay [7]. The molecule further showed an EC50 in the assay listed under Cavia porcellus [4] of 14.9 µM. Besides, the EC15 in the assay listed under Cavia porcellus [1] is 45.7 µM. Further, the Selectivity in assay [5] came out at 3.1.

Take `CCCn1c(=O)n(C)c(=O)c2c1ncn2CC(N)=O`: the Ki is more than 200 µM at Adenosine receptor A1, 119 µM in assay [6] and more than 200 µM in assay [7]. The same molecule gave an EC50 in the assay listed under Cavia porcellus [4] of more than 100 µM. The EC15 in the assay listed under Cavia porcellus [1] is more than 100 µM. Also, in assay [5], the Selectivity is on record as 1.

For the molecule `C=CCCn1cnc2c1c(=O)n(C)c(=O)n2CCC`, the Ki at Adenosine receptor A1 came out at 6 µM; in assay [6], 29.9 µM; in assay [7], 5.6 µM. In the assay listed under Cavia porcellus [4], this molecule gave a concentration for a half-maximal effect (EC50) of 16.8 µM. Further, in the assay filed under Cavia porcellus [1], the EC15 came to 30.6 µM. Moreover, in assay [5], the Selectivity was found to be 1.8.

As to `CCCn1c(=O)n(C)c(=O)c2c1ncn2CCN(C)C`, the Ki on Adenosine receptor A1 is more than 200 µM; in assay [6] it was 53 µM; in assay [7], more than 200 µM. In the assay filed under Cavia porcellus [4], this molecule gave an EC50 of more than 100 µM. The molecule further gave an EC15 in the assay filed under Cavia porcellus [1] of more than 100 µM. The Selectivity in assay [5] worked out at 1.

As to `CCCn1c(=O)n(C)c(=O)c2c1ncn2CCOC`, the Ki on Adenosine receptor A1 came out at 12.4 µM; in assay [6], 72.7 µM; in assay [7], 58.7 µM. This molecule also displayed an EC50 in the assay filed under Cavia porcellus [4] of 36.1 µM. Further, the EC15 in the assay listed under Cavia porcellus [1] is more than 100 µM. The Selectivity in assay [5] was determined as 2.8.

As to `CCCn1c(=O)n(C)c(=O)c2c1ncn2CCO`, the Ki at Adenosine receptor A1 is 41.4 µM; in assay [6] it was 28.7 µM; in assay [7] it was more than 200 µM. The molecule further gave a 50% effective concentration (EC50) in the assay filed under Cavia porcellus [4] of 31.8 µM. The EC15 in the assay listed under Cavia porcellus [1] is more than 100 µM. In assay [5], the Selectivity was determined as 3.1.

With `CCCn1c(=O)[nH]c(=O)c2nc[nH]c21` [ENPROFYLLINE], the EC15 in the assay listed under Cavia porcellus [1] was found to be 18.3 µM. Also, the ED15 with Cavia porcellus [3] worked out at 95.1 mg/kg.

On to `CCCn1c(=O)n(CCCO)c(=O)c2[nH]cnc21`, for which the Ki is 12 µM on Adenosine receptor A1, 12.6 µM in assay [6] and 68.7 µM in assay [7]. Moreover, it took 5.1 µM to reach a half-maximal effect in the assay listed under Cavia porcellus [4] (EC50). The molecule further showed an EC15 in the assay listed under Cavia porcellus [1] of 26.4 µM. Also, the Selectivity in assay [5] was found to be 5.2.

With `CCCn1c(=O)n(C)c(=O)c2c1ncn2CCC(C)=O`, the Ki is 30 µM at Adenosine receptor A1, 32.8 µM in assay [6] and more than 200 µM in assay [7]. Further, in the assay filed under Cavia porcellus [4], the EC50 was found to be 12.2 µM. In the assay listed under Cavia porcellus [1], this molecule returned an EC15 of more than 100 µM. The Selectivity in assay [5] is given as 8.2.
